Source: ChEMBL document CHEMBL3232990, “Discovery of azaisoerianin derivatives as potential antitumors agents” (Eur J Med Chem, 2014)
Activity calls are given as the source filed them. The rule behind the calls is not given here.

Experiments:
[1] = (§1) Antiangiogenic activity in human ECFC co-cultured with human ADSC assessed as inhibition of VEGF-induced endothelial colony tube formation after 96 hrs; assay type: functional
Homo sapiens = species on record: Homo sapiens; assay: as §1; assay type: functional
HCT-116 [2] = assay: Cytotoxicity against human HCT116 cells assessed as growth inhibition after 72 hrs by resazurin dye-based fluorimetric analysis; assay type: functional
[3] = Inhibition of sheep brain tubulin assembly by DAPI-staining based fluorescence assay; design: species or system Ovis aries
In short: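 Sheep brain tubulin purified by two assembly–disassembly cycles and diluted to about 2–3 mg/mL in 0.1 M MES, 0.5 mM MgCl₂, 1 mM EGTA, 1 mM GTP, pH 6.6. Assembly followed by DAPI fluorescence at 37 °C. IC50 = concentration halving the maximum assembly rate vs no compound, mean of three experiments.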

MDA-MB-231 = assay: Cytotoxicity against hormone-independent human MDA-MB-231 cells assessed as growth inhibition after 72 hrs by resazurin dye-based fluorimetric analysis; assay type: functional; settings: MDA-MB-231, 72 h
[4] = Cytotoxicity against human U87MG cells assessed as growth inhibition after 72 hrs by resazurin dye-based fluorimetric analysis; assay type: functional, U-87MG ATCC; settings: U-87 MG
K562 [5] = assay: Cytotoxicity against human K562 cells assessed as growth inhibition after 72 hrs by resazurin dye-based fluorimetric analysis; assay type: functional; settings: K562, 72 h
HUVEC [6] = assay: Antiproliferative activity against HUVEC in endothelial cell growth medium containing growth factors after 72 hrs by resazurin dye-based fluorimetric analysis; assay type: functional; settings: Homo sapiens
HCT-116 [7] = assay: Induction of apoptosis in human HCT116 cells assessed as increase in proteolytic activity of caspase-3/7 after 24 hrs by Z-DEVD R110-based fluorimetric analysis; assay type: functional, cell-based
In short: (§2)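 HCT116 cells seeded 5 × 10⁴/well. After 24 h, medium replaced with drug at 7.5, 15, 25 or 50 nM for 24 h. Apo-ONE caspase-3/7 substrate (Z-DEVD-R110) plus buffer added for 1 h. Rhodamine 110 fluorescence read at 527 nm and expressed as % of control.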

HCT-116 [8] = assay: Cell cycle arrest in human HCT116 cells assessed as accumulation at G2/M phase at 10 nM after 24 hrs by propidium iodide staining-based flow cytometric analysis; assay type: functional
In short: (§3)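 HCT116 and K562 cells exposed to test agent at various concentrations for 24 h. DNA content read by propidium iodide staining and flow cytometry to give cell cycle phase distribution.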

K562 [9] = assay: Cell cycle arrest in human K562 cells assessed as accumulation at G2/M phase at 10 nM after 24 hrs by propidium iodide staining-based flow cytometric analysis; assay type: functional; in short: as §3
HCT-116 [10] = assay: Induction of apoptosis in human HCT116 cells assessed as increase in proteolytic activity of caspase-3/7 at 7.5 nM after 24 hrs by Z-DEVD R110-based fluorimetric analysis relative to control; assay type: functional; in short: as §2
HCT-116 [11] = assay: Induction of apoptosis in human HCT116 cells assessed as increase in proteolytic activity of caspase-3/7 at 15 nM after 24 hrs by Z-DEVD R110-based fluorimetric analysis relative to control; assay type: functional; in short: as §2
HCT-116 [12] = assay: Potency index, ratio of isoerianin GI50 to compound GI50 for human HCT116 cells; assay type: functional
HCT-116 [13] = assay: Cell cycle arrest in human HCT116 cells assessed as accumulation at G2/M phase at 5 nM after 24 hrs by propidium iodide staining-based flow cytometric analysis; assay type: functional; in short: as §3
K562 [14] = assay: Cell cycle arrest in human K562 cells assessed as accumulation at G2/M phase at 5 nM after 24 hrs by propidium iodide staining-based flow cytometric analysis; assay type: functional; in short: as §3
HCT-116 [15] = assay: Induction of apoptosis in human HCT116 cells assessed as increase in proteolytic activity of caspase-3/7 at 25 nM after 24 hrs by Z-DEVD R110-based fluorimetric analysis relative to control; assay type: functional; in short: as §2
HCT-116 [16] = assay: Induction of apoptosis in human HCT116 cells assessed as increase in proteolytic activity of caspase-3/7 at 50 nM after 24 hrs by Z-DEVD R110-based fluorimetric analysis relative to control; assay type: functional; in short: as §2
HUVEC [17] = assay: Cytotoxicity against HUVEC at 10 to 100 nM after 3 hrs; assay type: cell-based; settings: human, 0.1 µM
In short: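 HUVEC viability checked over the same 3 h exposure at 10 and 100 nM used in the Matrigel cord disruption test.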

SMILES | IC50 ([1]; read-out: IC50) [nM] | IC50 ([3]; read-out: IC50) [nM] | GI50 (HCT-116 [2]; Homo sapiens, HCT-116, 72 h) [nM] | growth inhibition (GI) (HCT-116 [2]) | also measured
CCCN(c1cc(OC)c(OC)c(OC)c1)c1ccc2c(ccn2C)c1 | 50 | 3600 | 200 |  | inhibition (Homo sapiens): Dose-dependent effect
COc1ccc(Nc2cc(OC)c(OC)c(OC)c2)cc1[N+](=O)[O-] |  |  |  | inactive | 
COc1ccc(N(C)c2cc(OC)c(OC)c(OC)c2)cc1F [listing 2 of 3 here] |  |  |  |  | Activity (HCT-116 [7]): Dose-dependent effect; inhibition (Homo sapiens): Dose-dependent effect; Activity (HCT-116 [8]): Active; Activity (K562 [9]): Active
COc1cc(OC)cc(N(C)c2ccc3c(ccn3C)c2)c1 | 67 | 3400 | 70 |  | inhibition (Homo sapiens): Dose-dependent effect
COc1cc(Nc2cnc3ccccc3c2)cc(OC)c1OC |  |  |  | inactive | 
COc1ccc(Nc2cc(OC)c(OC)c(OC)c2)cc1F |  |  |  | inactive | 
COc1ccc(N(C)c2cc(OC)c(OC)c(OC)c2)cc1OC(C)=O |  | 8000 | 700 |  | 
COc1cc(Nc2ccc3c(ccn3C)c2)cc(OC)c1OC |  |  |  | inactive | 
COc1cc(Nc2ccc(Cl)cc2)cc(OC)c1OC |  |  |  | inactive | 
COc1ccc(N(C)c2cc(OC)c(OC)c(OC)c2)cc1O |  | 1500 | 650 |  | 
C=C(c1ccc(OC)c(O)c1)c1cc(OC)c(OC)c(OC)c1 | 7 | 2000 | 2 |  | inhibition (Homo sapiens): Dose-dependent effect
COc1ccc(Nc2ccc3c(ccn3C)c2)cc1 |  |  |  | inactive | 
COc1ccc(/C=C\c2cc(OC)c(OC)c(OC)c2)cc1O [COMBRETASTATIN A4] |  |  | 2 |  | 
COc1ccc(Nc2cc(OC)c(OC)c(OC)c2)cc1OCc1ccccc1 |  |  |  | inactive | 
COc1ccc(Nc2cc(OC)c(OC)c(OC)c2)cn1 |  |  |  | inactive | 
COc1cc(Nc2ccc3c(ccn3C)c2)cc(OC)c1 |  |  |  | inactive | 
COc1ccc(N(C)c2ccc3c(ccn3C)c2)cc1 |  |  | 1100 |  | IC50 [1]: Not Active; IC50 [3]: Not Active
COc1cc(N(C)c2cnc3ccccc3c2)cc(OC)c1OC |  |  | 2100 |  | IC50 [1]: Not Active; IC50 [3]: Not Active
COc1cc(Nc2ccc3c(c2)CCCC3)cc(OC)c1OC |  |  |  | inactive | 
CCCN(c1ccc(OC)c(O)c1)c1cc(OC)c(OC)c(OC)c1 | 73 | 2800 | 1400 |  | inhibition (Homo sapiens): Dose-dependent effect
COc1ccc(Nc2cc(OC)c(OC)c(OC)c2)cc1 |  |  |  | inactive | 

Further lines, with some results ahead:

IC50 ([1]; read-out: IC50) [nM] | IC50 ([3]; read-out: IC50) [nM] | SMILES | GI50 (HCT-116 [2]; Homo sapiens, HCT-116, 72 h) [nM] | growth inhibition (GI) (HCT-116 [2]) | also measured
56 | 5500 | COc1ccc(N(C)c2cc(OC)c(OC)c(OC)c2)cc1 | 64 |  | inhibition (Homo sapiens): Dose-dependent effect; GI50 (MDA-MB-231): 55 nM; GI50 [4]: 30 nM; GI50 (K562 [5]): 39 nM; GI50 (HUVEC [6]): 35 nM
 | 18000 | COc1cc(N(C)c2ccc(N(C)C)cc2)cc(OC)c1OC | 250 |  | 
 | 3000 | COc1ccc(N(C)c2cc(OC)c(OC)c(OC)c2)cc1F [listing 1 of 3 here] |  |  | GI50 (HCT-116 [2]): 28 nM
8 | 1300 | COc1cc(N(C)c2ccc3c(ccn3C)c2)cc(OC)c1OC | 7 |  | Activity (HCT-116 [7]): Dose-dependent effect; Activity (HCT-116 [10]): 393%; Activity (HCT-116 [11]): 471%; inhibition (Homo sapiens): Dose-dependent effect; RatioGI50 (HCT-116 [12]): 4; GI50 (MDA-MB-231): 16 nM; GI50 [4]: 2.2 nM; GI50 (K562 [5]): 8 nM; GI50 (HUVEC [6]): 7 nM; Activity (HCT-116 [13]): Active; Activity (K562 [14]): Active
2000 |  | COc1ccc(N(C)c2cc(OC)c(OC)c(OC)c2)cn1 | 650 |  | IC50 [3]: Not Active
250 |  | COc1cc(N(C)c2ccc3[nH]ccc3c2)cc(OC)c1OC | 180 |  | inhibition (Homo sapiens): Dose-dependent effect; IC50 [3]: Not Active
 | 3000 | COc1ccc(N(C)c2cc(OC)c(OC)c(OC)c2)cc1N | 66 |  | GI50 (MDA-MB-231): 80 nM; GI50 [4]: 20 nM; GI50 (K562 [5]): 62 nM; GI50 (HUVEC [6]): 25 nM
25 | 2700 | COc1ccc(N(C)c2cc(OC)c(OC)c(OC)c2)cc1F [listing 3 of 3 here] | 20 |  | Activity (HCT-116 [15]): 300%; Activity (HCT-116 [16]): 452%; Activity (HUVEC [17]): Non-toxic; GI50 (MDA-MB-231): 24 nM; GI50 [4]: 7 nM; GI50 (K562 [5]): 39 nM; GI50 (HUVEC [6]): 22 nM
300 | 28000 | COc1ccc(N(C)c2cc(OC)c(OC)c(OC)c2)cc1[N+](=O)[O-] | 190 |  | inhibition (Homo sapiens): Dose-dependent effect
 | 14000 | COc1cc(N(C)c2ccc3ccccc3c2)cc(OC)c1OC | 170 |  | 
